Compounds with a hit are over-represented: about 3.5% of the library has one in this group of screens.
MrgX1 antagonist: antagonists of human MrgX1 receptor, primary screen, HEK293 cells, Fluo-4 calcium flux; 1.3% of 310,000 active; Mas-related G-protein coupled receptor member X1 (Homo sapiens), Q96LB2; B-score at 10 µM; BAM8-22 antagonism; hits give low values; AID 588676, 2011;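 active means calcium-response B-score plate-corrected more than 3 library SD below zero, starting fluorescence within 5 deviations, no agonist response on first addition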;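 further: peak minus trough fluorescence over baseline after final BAM8-22 challenge near maximal dose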
Target sequence (Q96LB2 whole entry, looked up): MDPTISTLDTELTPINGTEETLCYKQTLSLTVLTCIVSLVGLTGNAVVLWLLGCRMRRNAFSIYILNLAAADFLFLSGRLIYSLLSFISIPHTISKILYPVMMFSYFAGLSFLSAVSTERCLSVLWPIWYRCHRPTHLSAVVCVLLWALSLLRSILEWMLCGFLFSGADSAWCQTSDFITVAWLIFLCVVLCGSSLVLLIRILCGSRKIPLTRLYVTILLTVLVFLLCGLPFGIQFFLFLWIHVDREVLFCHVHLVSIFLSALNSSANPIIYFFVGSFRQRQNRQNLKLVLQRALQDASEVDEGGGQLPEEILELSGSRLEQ
RGS4 inh: RGS4 inhibitors, primary screen, cell-based, HEK293 M3R inducible RGS4, calcium flux; Regulator of G-protein signaling 4 (Homo sapiens), P49798; Fluo-4 calcium flux; hits give high values; triggered by carbachol at its EC20; B-score at 10 µM; 0.45% of 310,000 active;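 active means B-score, a plate-corrected calcium signal, over three deviations above library mean, with baseline fluorescence within five deviations of library mean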;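 further: RGS4 expression induced by doxycycline in cells with stable M3 receptor; B-score is computed from the integrated fluorescence ratio over baseline after carbachol; higher B-score means a larger calcium signal and so more RGS4 inhibition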
Target sequence (P49798 whole entry, looked up): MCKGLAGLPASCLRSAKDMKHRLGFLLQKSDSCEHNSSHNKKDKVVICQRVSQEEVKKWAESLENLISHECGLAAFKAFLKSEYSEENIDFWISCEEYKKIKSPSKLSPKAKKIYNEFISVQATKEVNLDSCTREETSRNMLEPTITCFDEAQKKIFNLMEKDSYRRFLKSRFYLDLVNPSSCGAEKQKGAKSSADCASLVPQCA
MrgX1 PAM: positive allosteric modulators of MrgX1, primary screen, HEK293 cells, Fluo-4 calcium flux. 0.63% of 310,000 active. FDSS; hits give high values. B-score at 10 µM. AID 588675, 2011. Mas-related G-protein coupled receptor member X1 (Homo sapiens), Q96LB2;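 active means plate-corrected calcium response at least 3 library SD above typical, normal starting fluorescence, not activating the receptor alone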;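 further: compound read alongside a low EC10 to EC30 dose of BAM8-22 agonist; peak minus trough fluorescence over baseline measured at the second addition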
RGS4 pot: RGS4 potentiators or activators, primary screen, cell-based, HEK293 M3R inducible RGS4, calcium flux; B-score at 10 µM; carbachol calcium flux Fluo4; hits give low values; 0.92% of 310,000 active;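 active means B-score of the integrated calcium signal more than 4 SD below the library mean, with starting fluorescence not abnormally high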;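 further: negative B-score means reduced calcium response which marks RGS4 activation or potentiation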
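Test system: HEK293 cells with stable M3R and inducible RGS4; also added: carbachol at ECmax as muscarinic agonist stimulus; schedule: dye loading 30 min 37 °C, buffer rest 30 min RT; technique: kinetic calcium fluorescence imaging with Fluo4-AM dye, 2 µM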
MrgX1 ag: agonists of human MrgX1 receptor, primary screen, HEK293 cells, Fluo-4 calcium flux; Mas-related G-protein coupled receptor member X1 (Homo sapiens), Q96LB2; Fluo-4 calcium fluorescence, agonist mode; hits give high values; B-score at 10 µM; 0.44% of 310,000 active; AID 588627, 2011;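 active means calcium response B-score plate-corrected fluorescence ratio at least 3 library SD, with starting fluorescence B-score inside 5 SD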
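Test system: HEK293 cells stably expressing human MrgX1 receptor; amount: 15,000 cells per well; doses: compound delivered in addition one of three; times: overnight plating before 1 h dye loading; detection: Fluo-4 NW calcium-flux fluorescence, kinetic read; read-out basis: B-scored fluorescence response ratio; controls: positive and negative controls per plate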
MrgX1 allo conf: MrgX1 positive allosteric modulators, duplicate retest, confirmation, HEK293 cells, Fluo-4 calcium flux | shares compounds with MrgX1 PAM | Fluo-4 calcium fluorescence, FDSS | activation (ratio percentage), % at 10 µM | 13% of 1,200 active;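 active means ratio at least 3 SD above the weak peptide control, stable starting fluorescence, no direct agonism earlier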;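 further: compound followed by low BAM8-22 agonist challenge near EC20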
HEK293 Ca flux: nonspecific calcium signal in parental HEK293, confirmation, counter-screen for MrgX1 antagonist project, parental HEK293 cells, Fluo-4 calcium flux; shares compounds with MrgX1 antagonist; AID 624111, 2012; 2% of 4,000 active; fluorescence ratio F(max-min)/F0 at 10 µM; Fluo-4 calcium fluorescence, FDSS;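 active means duplicate-averaged calcium fluorescence ratio at least three times the standard deviation of buffer wells, a nonspecific response in parental cells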
HEK293 Ca counter: calcium response in parental HEK293 cells, primary screen, counter-screen for MrgX1 allosteric activator project, cell-based, Fluo-4 calcium flux, duplicate; shares compounds with MrgX1 antagonist; Fluo-4 fluorescence ratio; hits give high values; fluorescence ratio F(max-min)/F0 at 10 µM; 0.4% of 4,000 active;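 active means calcium fluorescence ratio, averaged over duplicates, at least 3 SD of the buffer-well ratio, meaning a nonspecific response in receptor-free cells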;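 further: untransfected parental HEK293 lacking MrgX1 used as counterscreen for MrgX1 allosteric activators; fluorescence change taken during the second addition on a kinetic imager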
HEK293 Ca cntr2: calcium response in parental HEK293 cells, primary screen, counter-screen for MrgX1 agonist project, cell-based, Fluo-4 calcium flux, duplicate, agonist mode. shares compounds with MrgX1 antagonist. Fluo-4 calcium fluorescence (FDSS); hits give high values. fluorescence ratio F(max-min)/F0 at 10 µM. 8.7% of 4,000 active. AID 624115, 2012;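 active means calcium fluorescence ratio at least three times the spread of buffer wells, meaning a non-specific response in parental cells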
A number is an active result.

Results for O=C(COC(=O)CCCNC(=O)c1ccc(Cl)cc1)Nc1cc(Cl)c(Cl)cc1Cl ?
MrgX1 antagonist: inactive; RGS4 inh: inactive; MrgX1 PAM: inactive; RGS4 pot: inactive; MrgX1 ag: inactive

Results for N#CC1=C(SCC(=O)NCc2ccccc2)NC(=O)CC1c1ccco1 (stereo not drawn) ?
MrgX1 antagonist: inactive; RGS4 inh: inactive; MrgX1 PAM: inactive; RGS4 pot: inactive; MrgX1 ag: inactive

How did CCC(Sc1nc2ccccc2c(=O)n1CCN1CCOCC1)C(=O)NCc1cccnc1 (stereo not drawn) do in these assays?
MrgX1 antagonist: inactive; RGS4 inh: inactive; MrgX1 PAM: 6.6; RGS4 pot: inactive; MrgX1 ag: inactive; MrgX1 allo conf: inactive; HEK293 Ca flux: inactive; HEK293 Ca counter: inactive; HEK293 Ca cntr2: 47

How did COCC(C)NC(=O)c1ccc(CN2CCc3ccccc3C2)cc1 (stereo not drawn) do in these assays?
MrgX1 antagonist: inactive; RGS4 inh: inactive; MrgX1 PAM: inactive; RGS4 pot: inactive; MrgX1 ag: inactive

How did COc1ccc(C2=CC(c3c(C)nn(-c4ccccc4)c3Cl)n3nnnc3N2)cc1OC (stereo not drawn) do in these assays?
MrgX1 antagonist: inactive; MrgX1 PAM: 7; MrgX1 ag: inactive; MrgX1 allo conf: inactive; HEK293 Ca flux: inactive; HEK293 Ca counter: inactive; HEK293 Ca cntr2: inactive

How did CCC1(CC)Cc2ccccc2C(N)=C1C#N do in these assays?
MrgX1 antagonist: inactive; RGS4 inh: inactive; MrgX1 PAM: 15; RGS4 pot: inactive; MrgX1 ag: inactive; MrgX1 allo conf: inactive; HEK293 Ca flux: inactive; HEK293 Ca counter: inactive; HEK293 Ca cntr2: inactive

What do the screens show for `COc1ccc(-c2nnc(NC(=O)c3cc(C)on3)s2)cc1`?
MrgX1 antagonist: inactive; RGS4 inh: inactive; MrgX1 PAM: 8.2; RGS4 pot: inactive; MrgX1 ag: inactive; MrgX1 allo conf: inactive; HEK293 Ca flux: inactive; HEK293 Ca counter: inactive; HEK293 Ca cntr2: inactive

Results for Cc1ccccc1OCC(=O)Nc1ccccc1N1CCOCC1 ?
MrgX1 antagonist: inactive; RGS4 inh: inactive; MrgX1 PAM: 6.8; RGS4 pot: inactive; MrgX1 ag: inactive; MrgX1 allo conf: inactive; HEK293 Ca flux: inactive; HEK293 Ca counter: inactive; HEK293 Ca cntr2: inactive

Results for Cc1ccc(N/C(N)=N/c2nc3c(c(=O)[nH]2)CCCC3)c(C)c1 ?
MrgX1 antagonist: inactive; RGS4 inh: inactive; MrgX1 PAM: inactive; RGS4 pot: inactive; MrgX1 ag: inactive

How did COc1cc(C(=O)N/N=C/c2ccc(OC)c(CN3CCN(c4ccc(F)cc4)CC3)c2)ccc1O do in these assays?
MrgX1 antagonist: inactive; RGS4 inh: inactive; MrgX1 PAM: inactive; RGS4 pot: inactive; MrgX1 ag: inactive

Results for Cc1cc(Cl)cc(Br)c1OCCCCn1cncn1 ?
MrgX1 antagonist: inactive; RGS4 inh: inactive; MrgX1 PAM: 6.86; RGS4 pot: inactive; MrgX1 ag: inactive; MrgX1 allo conf: inactive; HEK293 Ca flux: inactive; HEK293 Ca counter: inactive; HEK293 Ca cntr2: inactive

How did Cc1cc2c(N3CCCCC3C)ncnc2s1 (stereo not drawn) do in these assays?
MrgX1 antagonist: inactive; RGS4 inh: inactive; MrgX1 PAM: 7.12; RGS4 pot: inactive; MrgX1 ag: inactive; MrgX1 allo conf: inactive; HEK293 Ca flux: inactive; HEK293 Ca counter: inactive; HEK293 Ca cntr2: inactive

What do the screens show for `Nc1nc(Nc2ccccc2Br)nc(C(F)(F)F)n1`?
MrgX1 antagonist: inactive; RGS4 inh: inactive; MrgX1 PAM: 9.1; RGS4 pot: inactive; MrgX1 ag: inactive; MrgX1 allo conf: inactive; HEK293 Ca flux: inactive; HEK293 Ca counter: inactive; HEK293 Ca cntr2: inactive

Results for CCc1ccc(C(N)=S)cc1 ?
MrgX1 antagonist: inactive; RGS4 inh: inactive; MrgX1 PAM: 9; RGS4 pot: inactive; MrgX1 ag: inactive; MrgX1 allo conf: inactive; HEK293 Ca flux: inactive; HEK293 Ca counter: inactive; HEK293 Ca cntr2: inactive

How did Cc1ccc(NC(=O)c2cccs2)cc1NC(=O)c1cccnc1 do in these assays?
MrgX1 antagonist: inactive; RGS4 inh: inactive; MrgX1 PAM: inactive; RGS4 pot: inactive; MrgX1 ag: inactive

Results for CCOC(=O)c1c(CN(CC)CC)n(C)c2cc(Br)c(O)cc12 ?
MrgX1 antagonist: inactive; RGS4 inh: inactive; MrgX1 PAM: 6.9; RGS4 pot: inactive; MrgX1 ag: inactive; MrgX1 allo conf: inactive; HEK293 Ca flux: inactive; HEK293 Ca counter: inactive; HEK293 Ca cntr2: inactive

Results for CN(C(=O)CSc1nc2c(cnn2-c2ccccc2)c(=O)[nH]1)C1CCS(=O)(=O)C1 (stereo not drawn) ?
MrgX1 antagonist: inactive; RGS4 inh: inactive; MrgX1 PAM: inactive; RGS4 pot: inactive; MrgX1 ag: inactive

How did OCC1CCCN(c2ncnc3scc(-c4ccccc4)c23)C1 (stereo not drawn) do in these assays?
MrgX1 antagonist: inactive; RGS4 inh: inactive; MrgX1 PAM: 6.48; RGS4 pot: inactive; MrgX1 ag: inactive; MrgX1 allo conf: inactive; HEK293 Ca flux: inactive; HEK293 Ca counter: inactive; HEK293 Ca cntr2: inactive

What do the screens show for `CCOc1cc(CNCc2cccs2)ccc1OCC(=O)NC(C)(C)C`?
MrgX1 antagonist: inactive; RGS4 inh: inactive; MrgX1 PAM: inactive; RGS4 pot: inactive; MrgX1 ag: inactive

What do the screens show for `CCc1noc(C)c1C(=O)N(C)CC(=O)Nc1ccc(Br)cc1C`?
MrgX1 antagonist: inactive; RGS4 inh: inactive; MrgX1 PAM: inactive; RGS4 pot: inactive; MrgX1 ag: inactive

What do the screens show for `CCNC(=O)c1ccccc1SCc1ccccc1`?
MrgX1 antagonist: inactive; RGS4 inh: inactive; MrgX1 PAM: inactive; RGS4 pot: inactive; MrgX1 ag: inactive

What do the screens show for `COc1cc(OC)cc(C(=O)NC2CC3CCC(C2)N3Cc2ccco2)c1` (stereo not drawn)?
RGS4 inh: inactive; RGS4 pot: inactive
